Bioassay records (PubChem)
KCNK3 inh – human KCNK3 channel inhibitors, primary screen, CHO cells, FluxOR thallium flux, B-score | Potassium channel subfamily K member 3 (Homo sapiens), O14649 | FluxOR fluorescence; hits give low values | B-score at 10 µM | actives 0.84% (n = 340,000);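 active = B-score under library mean minus 4 SD, starting fluorescence ratio at most library mean plus 5 SD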;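 note: more negative B-score means stronger inhibition of thallium flux through KCNK3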
KCNQ1 act – potentiators or activators of KCNQ1 channel, primary screen, cell-based, thallium flux, high-throughput; B-score at 10 µM; Potassium voltage-gated channel subfamily KQT member 1 (Homo sapiens), P51787; actives 0.35% (n = 310,000); CHO-K1 KCNQ1, thallium flux FluxOR fluorescence; hits give high values;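 active = fluorescence ratio B-score, a plate-corrected score, at least three library SD, with initial intensity B-score within 5 SD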
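Assay system: stable KCNQ1 CHO-K1 line; medium: assay buffer, equal DMSO in all wells; timing: 90 min dye loading and 20 min compound exposure, both at room temperature; technique: kinetic FluxOR thallium fluorescence, 10-s 1-Hz baseline, 110-s post-stimulus read; read-out basis: B score of baseline-normalized fluorescence ratio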
KCNK9 inh – KCNK9 potassium channel inhibitors, primary screen, HEK293 cells, thallium flux; Potassium channel subfamily K member 9 (Homo sapiens), Q9NPC2; AID 488922, 2010; B-score at 10 µM; FluxOR thallium flux fluorescence; hits give low values; actives 1.2% (n = 310,000);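 active = ratio B-score over 3 SD below the library mean, with starting fluorescence within 5 SD of its mean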;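 note: negative B-score means less thallium flux so channel inhibition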
hERG protect – hERG rescue from dofetilide block, primary screen, cell-based, CHO-hERG, FluxOR thallium flux, dofetilide IC70; dofetilide IC70 present; activation (rescue from dofetilide block), less the hit threshold, % at 10 µM; actives 0.51% (n = 310,000); AID 1511, 2009;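 active = activation above the mean of controls blocked by dofetilide plus 5 SD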;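 note: thallium influx through hERG after potassium depolarization seen as dye fluorescence rise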
KCNQ1 inh – inhibitors of human KCNQ1 channel, primary screen, cell-based, thallium flux, high-throughput; AID 2642, 2010; actives 1.3% (n = 310,000); B-score at 10 µM; Potassium voltage-gated channel subfamily KQT member 1 (Homo sapiens), P51787; CHO-K1 KCNQ1, FluxOR thallium flux fluorescence; hits give high values;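 active = compounds whose thallium flux B-score, printed positive for inhibition, exceeds three library SD while starting fluorescence stays within three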;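 note: channel opened by potassium depolarization with thallium stimulus after 20 min compound exposure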
KCNK9 block conf – KCNK9 potassium channel inhibitors, confirmation, HEK293 cells, thallium flux, duplicate; actives 43% (n = 4,900); AID 492992, 2010; inhibition, % at 10 µM; shares compounds with KCNK9 inh; FluxOR thallium flux fluorescence;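 active = thallium signal inhibited by more than 5 SD of the compound-free buffer control wells, on both duplicate plates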
Kir21 sel – mouse Kir2.1 channel inhibition, confirmation, selectivity assay for KCNK9 modulator project, cell-based, HEK293, thallium flux; shares compounds with KCNK9 inh; Kir2.1 cells, FluxOR thallium flux fluorescence; inhibition, % at 10 µM; actives 4% (n = 4,900); AID 492993, 2010;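 active = thallium signal drop more than 5 SD beyond the mean of the no-compound control wells, seen in both duplicate plates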;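 note: signal is fluorescence rise after thallium addition divided by baseline fluorescence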
Target sequence (P35561 whole entry, looked up): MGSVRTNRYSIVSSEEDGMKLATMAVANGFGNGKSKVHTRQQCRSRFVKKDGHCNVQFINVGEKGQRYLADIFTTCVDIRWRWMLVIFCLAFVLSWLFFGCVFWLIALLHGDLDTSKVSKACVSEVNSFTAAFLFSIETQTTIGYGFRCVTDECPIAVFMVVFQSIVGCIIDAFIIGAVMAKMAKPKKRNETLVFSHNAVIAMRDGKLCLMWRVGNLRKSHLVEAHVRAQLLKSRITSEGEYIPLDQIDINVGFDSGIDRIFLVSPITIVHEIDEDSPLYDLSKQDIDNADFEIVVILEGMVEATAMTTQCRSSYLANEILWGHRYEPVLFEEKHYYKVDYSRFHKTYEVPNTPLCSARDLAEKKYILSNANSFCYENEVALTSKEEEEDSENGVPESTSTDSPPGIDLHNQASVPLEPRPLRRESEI
HEK293 Tl ctr – thallium flux in non-induced HEK293 cells, confirmation, counter-screen for KCNK9 inhibitor project, cell-based, second counter screen, non-induced KCNK9-HEK293. shares compounds with KCNK9 inh. FluxOR thallium flux. inhibition, % at 10 µM. actives 40% (n = 4,900);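 active = thallium signal drop beyond 5 SD of the untreated control mean, on both duplicate plates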
Each line names hits and unclear results; the compound was inactive in the other large screens (follow-up assays come after a bar, where shown). Hits are enriched below; roughly 3.1% of the tested compounds scored in any of these assays.

Cc1cc(NCCCO)n2c(nc3ccccc32)c1C#N	none
CC(C)NC(=O)[C@H](CSCc1ccccc1)N1Cc2ccccc2C1=O	none
Fc1cccc(CSc2ncnc3c2ncn3C2CCCCO2)c1 (stereo not given)	none (no result: KCNQ1 act, KCNK9 inh, hERG protect, KCNQ1 inh)
CC(=O)c1ccc(NC(=S)Nc2ccn(Cc3ccc(Br)cc3)n2)cc1	none
COc1ccc(C(=O)CSc2nc(C(C)(C)C)nc3ccccc23)cc1	KCNK9 inh -10 | KCNK9 block conf 46% | Kir21 sel 35% | HEK293 Tl ctr 30%
N#C/C(=C/c1ccc(N2CCCCC2)o1)C(=O)Nc1ccc(Cl)cc1	none
COc1ccc(/C=N/NC(=O)c2nc(-c3ccccc3)cc(-c3ccccc3)n2)cc1O	KCNK9 inh -10.9 | KCNK9 block conf 68.0% | Kir21 sel inactive | HEK293 Tl ctr inactive
Cc1nc(-c2coc3c(CN(C)C)c(O)ccc3c2=O)cs1	KCNK9 inh -8.2 | KCNK9 block conf inactive | Kir21 sel inactive | HEK293 Tl ctr inactive
CNC(=S)Nc1cccc([N+](=O)[O-])c1	none
COc1ccc(C)cc1N(C(=O)c1ccccc1)c1nc2ccccc2s1	KCNK9 inh -10 | KCNK9 block conf 42% | Kir21 sel inactive | HEK293 Tl ctr 32%
CN(C)CCn1c(=O)n(-c2cccc(Cl)c2)c(=O)c2c3c(sc21)CCCCC3	none | KCNK9 block conf inactive | Kir21 sel inactive | HEK293 Tl ctr inactive
O=C(Cn1ncn2nc(-c3ccccc3)cc2c1=O)NCc1ccccn1	none
Cn1c(C(=O)N2CCCC(C(=O)NCCCSC3CCCCC3)C2)cc2sccc21 (stereo not given)	none | KCNK9 block conf inactive | Kir21 sel inactive | HEK293 Tl ctr inactive
CCOc1ccc(C(=O)NCC(=O)Nc2ncccc2C)cc1OCC	none | KCNK9 block conf 51% | Kir21 sel inactive | HEK293 Tl ctr inactive
Cc1ccc(C(=O)N2N=C(c3ccccc3)CC2(O)C(F)(F)F)o1 (stereo not given)	KCNK9 inh -11 | KCNK9 block conf 55.0% | Kir21 sel inactive | HEK293 Tl ctr 31.5%
COc1ccc(NC2CCCN(C(=O)c3cccc(N(C)C)c3)C2)cc1 (stereo not given)	none | KCNK9 block conf inactive | Kir21 sel inactive | HEK293 Tl ctr inactive
Cc1ccc(C)c(NS(=O)(=O)c2cc(C(=O)Nc3ccccc3-c3ccccc3)ccc2Cl)c1	KCNK9 inh -13 | KCNK9 block conf 39% | Kir21 sel inactive | HEK293 Tl ctr 32%
COc1cc(OC)cc(C(=O)N[C@H](C(=O)OCc2cc(=O)oc3cc(C)ccc23)C(C)C)c1	none
Cc1ccc(NS(=O)(=O)c2cccc(C(=O)NCCc3c[nH]c4ccccc34)c2)c(C)c1	none | KCNK9 block conf inactive | Kir21 sel inactive | HEK293 Tl ctr 27%
CCN(CC)c1ccc(S(=O)(=O)N2CCOCC2)cc1NC(=O)CN1CCc2ccccc2C1	KCNK9 inh -10 | KCNK9 block conf 51% | Kir21 sel inactive | HEK293 Tl ctr inactive
O=C(CSCc1ccc(Cl)cc1)NCCSCc1ccco1	none | KCNK9 block conf inactive | Kir21 sel inactive | HEK293 Tl ctr inactive
COC(=O)C=C1CCC2C3CCC4=CC(=O)CCC4(C)C3C(=O)CC12C (stereo not given)	none (no result: KCNQ1 act, KCNK9 inh, hERG protect, KCNQ1 inh)
CCOC(=O)[C@@H]1[C@H]2COc3ccc(Br)cc3[C@@H]2N2C(=O)N(c3ccccc3)C(=O)[C@@]12C	KCNK9 inh -9 | KCNK9 block conf 52% | Kir21 sel inactive | HEK293 Tl ctr 30%
CC(=O)c1ccc(OCCCC(=O)Nc2cc(S(=O)(=O)N(C)C)ccc2C)cc1	none
COc1ccccc1/C=C/C(=O)c1ccc(Cl)cc1	none
CCCn1cnnc1CNC(=O)C1CCC(=O)N(CCCc2ccccc2)C1 (stereo not given)	none
CCC1(CC)SCCNC1=O	none (no result: KCNQ1 act, KCNK9 inh, hERG protect, KCNQ1 inh)
CCN(CC)CCn1c(SCC(=O)Nc2cccc(OC)c2)nc2c(sc3ccccc32)c1=O	KCNK9 inh -12 | KCNK9 block conf 48% | Kir21 sel inactive | HEK293 Tl ctr 32%
CCCCCCCCC(=O)NNC(=O)c1c(O)c2ccccc2n(CCC)c1=O	none | KCNK9 block conf inactive | Kir21 sel inactive | HEK293 Tl ctr inactive
CCCN(CC(=O)Nc1cccc(Br)c1)CC(=O)Nc1ccc(F)c(F)c1F	KCNK9 inh -15 | KCNK9 block conf 72% | Kir21 sel inactive | HEK293 Tl ctr 50%
O=[N+]([O-])c1ccccc1-c1ccc(C(=S)N2CCN(c3ccccc3)CC2)o1	none | KCNK9 block conf inactive | Kir21 sel inactive | HEK293 Tl ctr inactive
O=C(O)c1cccc(CN2C(=O)S/C(=C/c3cccc([N+](=O)[O-])c3)C2=O)c1	none | KCNK9 block conf inactive | Kir21 sel inactive | HEK293 Tl ctr inactive
CCOC(=O)[C@@H]1[C@H]2COc3ccc(Br)cc3[C@H]2N2C(=O)N(c3ccc(Br)cc3)C(=O)[C@]12C	KCNK9 inh -16 | KCNK9 block conf 70% | Kir21 sel inactive | HEK293 Tl ctr 28%
FC(F)(F)c1cccc(Oc2nc(-c3ccccc3)nnc2C(F)(F)F)c1	none
CC(Cc1ccccc1)NC(=O)CC(c1ccccc1)c1ccccc1O (stereo not given)	none
OCCN1CCN(C2Cc3cc(Cl)ccc3Sc3ccc(Cl)cc32)CC1 (stereo not given) (tested in a mixture with another compound)	KCNK9 inh -8.6, KCNQ1 inh 7 | KCNK9 block conf inactive | Kir21 sel inactive | HEK293 Tl ctr inactive
C[C@@H]1CN([C@@H](C)CO)C(=O)c2cccc(NC(=O)Nc3ccccc3)c2O[C@H]1CN(C)C(=O)Nc1cccc2ccccc12	none (no result: KCNQ1 act, KCNK9 inh, hERG protect, KCNQ1 inh)
CCCOc1c(Br)cc(C2C3=C(CCCC3=O)N(CC)C3=C2C(=O)CCC3)cc1OC	KCNK9 inh -8.45 | KCNK9 block conf inactive | Kir21 sel inactive | HEK293 Tl ctr 31.0%
CC(C)(C)OC(=O)NCCCCCc1nnc(SCc2ccccc2)o1	none
O=[N+]([O-])c1c(O)c(Cl)cc(Cl)c1Cl (tested in a mixture with another compound)	none (no result: KCNQ1 act, KCNK9 inh, hERG protect, KCNQ1 inh)
COc1cc(OC)cc(C(=O)NNC(=O)CCc2ccccc2)c1	none
